Source: PMC7993274 (Clinical and Translational Science, 2020)

Assay: Treatment-emergent adverse events, SAD period
Assay type: in vivo, human
How it was run: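 Double-blind, placebo-controlled study in healthy men and nonchildbearing women aged 18–55 y. The SAD period gave one fasted oral dose; the MAD period gave fed dosing q.d. for 10 days, plus a separate b.i.d. cohort. TEAEs, serious AEs and discontinuation AEs were monitored ≥28 days after the last dose. Vital signs, physical exam, 12-lead ECG, hematology, clinical chemistry and urinalysis were also recorded. Data summarized descriptively.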

Compound: Cn1cc(-c2cn3nccc3c(-c3cnn([C@]4(CC#N)C[C@@H](C#N)C4)c3)n2)cn1 [PF‐06826647]
- Severe AEs (SAD 30 mg (n = 8)): 0 n
- AEs (SAD 100 mg (n = 7)): 9 n
- AEs leading to study drug dose reduction or interruption (SAD 100 mg (n = 7)): 0 n
- Participants with AEs (SAD 100 mg (n = 7)): 1 (14.3) n (%)
- Participants with TEAEs: Alanine aminotransferase increased (SAD 100 mg (n = 7)): 0 n (%)
- Participants with TEAEs: Aspartate aminotransferase increased (SAD 100 mg (n = 7)): 0 n (%)
- Participants with TEAEs: Edema (SAD 100 mg (n = 7)): 1 (14.3) n (%)
- Participants with TEAEs: Face edema (SAD 100 mg (n = 7)): 1 (14.3) n (%)
- Participants with TEAEs: Gastrointestinal disorders (SOC) (SAD 100 mg (n = 7)): 1 (14.3) n (%)
- Participants with TEAEs: General disorders and administration site conditions (SOC) (SAD 100 mg (n = 7)): 1 (14.3) n (%)
- Participants with TEAEs: Headache (SAD 100 mg (n = 7)): 1 (14.3) n (%)
- Participants with TEAEs: Injury, poisoning, and procedural complications (SOC) (SAD 100 mg (n = 7)): 1 (14.3) n (%)
- Participants with TEAEs: Investigations (SOC) (SAD 100 mg (n = 7)): 0 n (%)
- Participants with TEAEs: Nausea (SAD 100 mg (n = 7)): 1 (14.3) n (%)
- Participants with TEAEs: Nervous system disorders (SOC) (SAD 100 mg (n = 7)): 1 (14.3) n (%)
- Participants with TEAEs: Periorbital hematoma (SAD 100 mg (n = 7)): 1 (14.3) n (%)
- Participants with TEAEs: Periorbital hemorrhage (SAD 100 mg (n = 7)): 1 (14.3) n (%)
- Participants with TEAEs: Peripheral swelling (SAD 100 mg (n = 7)): 0 n (%)
- Participants with TEAEs: Pruritus (SAD 100 mg (n = 7)): 1 (14.3) n (%)
- Participants with TEAEs: Rash (SAD 100 mg (n = 7)): 1 (14.3) n (%)
- Participants with TEAEs: Skin and subcutaneous tissue disorders (SOC) (SAD 100 mg (n = 7)): 1 (14.3) n (%)
- Participants with TEAEs: Urticaria (SAD 100 mg (n = 7)): 1 (14.3) n (%)
- SAEs (SAD 100 mg (n = 7)): 0 n
- Severe AEs (SAD 100 mg (n = 7)): 0 n
- AEs (SAD 400 mg (n = 8)): 0 n
- AEs leading to study drug dose reduction or interruption (SAD 400 mg (n = 8)): 0 n
- Participants with AEs (SAD 400 mg (n = 8)): 0 n (%)
- Participants with TEAEs: Alanine aminotransferase increased (SAD 400 mg (n = 8)): 0 n (%)
- Participants with TEAEs: Aspartate aminotransferase increased (SAD 400 mg (n = 8)): 0 n (%)
- Participants with TEAEs: Edema (SAD 400 mg (n = 8)): 0 n (%)
- Participants with TEAEs: Face edema (SAD 400 mg (n = 8)): 0 n (%)
- Participants with TEAEs: Gastrointestinal disorders (SOC) (SAD 400 mg (n = 8)): 0 n (%)
- Participants with TEAEs: General disorders and administration site conditions (SOC) (SAD 400 mg (n = 8)): 0 n (%)
- Participants with TEAEs: Headache (SAD 400 mg (n = 8)): 0 n (%)
- Participants with TEAEs: Injury, poisoning, and procedural complications (SOC) (SAD 400 mg (n = 8)): 0 n (%)
- Participants with TEAEs: Investigations (SOC) (SAD 400 mg (n = 8)): 0 n (%)
- Participants with TEAEs: Nausea (SAD 400 mg (n = 8)): 0 n (%)
- Participants with TEAEs: Nervous system disorders (SOC) (SAD 400 mg (n = 8)): 0 n (%)
- Participants with TEAEs: Periorbital hematoma (SAD 400 mg (n = 8)): 0 n (%)
- Participants with TEAEs: Periorbital hemorrhage (SAD 400 mg (n = 8)): 0 n (%)
- Participants with TEAEs: Peripheral swelling (SAD 400 mg (n = 8)): 0 n (%)
- Participants with TEAEs: Pruritus (SAD 400 mg (n = 8)): 0 n (%)
- Participants with TEAEs: Rash (SAD 400 mg (n = 8)): 0 n (%)
- Participants with TEAEs: Skin and subcutaneous tissue disorders (SOC) (SAD 400 mg (n = 8)): 0 n (%)
- Participants with TEAEs: Urticaria (SAD 400 mg (n = 8)): 0 n (%)
- SAEs (SAD 400 mg (n = 8)): 0 n
- Severe AEs (SAD 400 mg (n = 8)): 0 n
- AEs (SAD 1,600 mg (n = 6)): 3 n
- AEs leading to study drug dose reduction or interruption (SAD 1,600 mg (n = 6)): 0 n
- Participants with AEs (SAD 1,600 mg (n = 6)): 2 (33.3) n (%)
- Participants with TEAEs: Alanine aminotransferase increased (SAD 1,600 mg (n = 6)): 1 (16.7) n (%)
- Participants with TEAEs: Aspartate aminotransferase increased (SAD 1,600 mg (n = 6)): 1 (16.7) n (%)
- Participants with TEAEs: Edema (SAD 1,600 mg (n = 6)): 0 n (%)
- Participants with TEAEs: Face edema (SAD 1,600 mg (n = 6)): 0 n (%)
- Participants with TEAEs: Gastrointestinal disorders (SOC) (SAD 1,600 mg (n = 6)): 0 n (%)
- Participants with TEAEs: General disorders and administration site conditions (SOC) (SAD 1,600 mg (n = 6)): 1 (16.7) n (%)
- Participants with TEAEs: Headache (SAD 1,600 mg (n = 6)): 0 n (%)
- Participants with TEAEs: Injury, poisoning, and procedural complications (SOC) (SAD 1,600 mg (n = 6)): 0 n (%)
- Participants with TEAEs: Investigations (SOC) (SAD 1,600 mg (n = 6)): 1 (16.7) n (%)
- Participants with TEAEs: Nausea (SAD 1,600 mg (n = 6)): 0 n (%)
- Participants with TEAEs: Nervous system disorders (SOC) (SAD 1,600 mg (n = 6)): 0 n (%)
- Participants with TEAEs: Periorbital hematoma (SAD 1,600 mg (n = 6)): 0 n (%)
- Participants with TEAEs: Periorbital hemorrhage (SAD 1,600 mg (n = 6)): 0 n (%)
- Participants with TEAEs: Peripheral swelling (SAD 1,600 mg (n = 6)): 1 (16.7) n (%)
- Participants with TEAEs: Pruritus (SAD 1,600 mg (n = 6)): 0 n (%)
- Participants with TEAEs: Rash (SAD 1,600 mg (n = 6)): 0 n (%)
- Participants with TEAEs: Skin and subcutaneous tissue disorders (SOC) (SAD 1,600 mg (n = 6)): 0 n (%)
- Participants with TEAEs: Urticaria (SAD 1,600 mg (n = 6)): 0 n (%)
- SAEs (SAD 1,600 mg (n = 6)): 0 n
- Severe AEs (SAD 1,600 mg (n = 6)): 0 n
